Assay results from PMC3809033 (Clinical pharmacology and therapeutics, 2011).

Legend:
[1] = target: T1, 5-HT2C receptor (Homo sapiens, UniProt P28335); assay: radioligand competition binding; settings: read-out: [drawing 1] / In vitro; Cheng-Prusoff; details in supplement
T1 sequence (P28335 33-458): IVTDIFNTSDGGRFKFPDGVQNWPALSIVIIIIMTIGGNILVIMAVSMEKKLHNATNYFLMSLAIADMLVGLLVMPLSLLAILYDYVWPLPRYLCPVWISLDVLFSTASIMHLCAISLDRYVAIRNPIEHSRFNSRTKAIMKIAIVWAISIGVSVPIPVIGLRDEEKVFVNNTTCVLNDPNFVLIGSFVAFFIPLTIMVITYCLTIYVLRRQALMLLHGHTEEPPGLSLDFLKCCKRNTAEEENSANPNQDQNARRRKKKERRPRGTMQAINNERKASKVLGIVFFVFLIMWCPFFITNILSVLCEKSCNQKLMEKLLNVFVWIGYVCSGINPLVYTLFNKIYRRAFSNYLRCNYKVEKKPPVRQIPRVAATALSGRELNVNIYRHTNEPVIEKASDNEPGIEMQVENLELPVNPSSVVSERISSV
Outline: (§1)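 Test compound (purity >98%) was run in competition against radioligand binding at six concentrations from 10 nmol/l to 100 μmol/l to build concentration–response curves. IC50 (50% displacement of bound radioligand) was obtained by nonlinear fitting. Ki was derived with Cheng–Prusoff, using free radioligand concentration and each radioligand's KD, and expressed as pKi.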

[2] = target: serotonin transporter (Homo sapiens, UniProt P31645); assay: radioligand competition binding; settings: read-out: [drawing 1] / In vitro; Cheng-Prusoff; details in supplement
Outline: as §1

[3] = target: norepinephrine transporter (Homo sapiens, UniProt P23975); assay: radioligand competition binding; settings: read-out: [drawing 1] / In vitro; Cheng-Prusoff; details in supplement
Outline: as §1

[4] = target: 5-HT2A receptor (Homo sapiens, UniProt P28223); assay: inositol phosphate release, antagonist mode; format: cell-based; settings: receptor activated by 1 μmol/l 5-HT
[5] = target: 5-HT6 receptor (Homo sapiens, UniProt P50406); assay: radioligand competition binding; settings: read-out: [drawing 1] / In vitro; Cheng-Prusoff; details in supplement
Outline: as §1

[6] = target: dopamine transporter (DAT) (Homo sapiens, UniProt Q01959); assay: radioligand competition binding; settings: read-out: [drawing 1] / In vitro; Cheng-Prusoff; details in supplement
Outline: as §1

[7] = target: 5-HT7 receptor (Homo sapiens, UniProt P34969); assay: radioligand competition binding; settings: read-out: [drawing 1] / In vitro; Cheng-Prusoff; details in supplement
Outline: as §1

[8] = target: 5-HT2B receptor (Homo sapiens, UniProt P41595); assay: radioligand competition binding; settings: read-out: [drawing 1] / In vitro; Cheng-Prusoff; details in supplement
Outline: as §1

Chain of 5-HT6 receptor (P50406 whole entry): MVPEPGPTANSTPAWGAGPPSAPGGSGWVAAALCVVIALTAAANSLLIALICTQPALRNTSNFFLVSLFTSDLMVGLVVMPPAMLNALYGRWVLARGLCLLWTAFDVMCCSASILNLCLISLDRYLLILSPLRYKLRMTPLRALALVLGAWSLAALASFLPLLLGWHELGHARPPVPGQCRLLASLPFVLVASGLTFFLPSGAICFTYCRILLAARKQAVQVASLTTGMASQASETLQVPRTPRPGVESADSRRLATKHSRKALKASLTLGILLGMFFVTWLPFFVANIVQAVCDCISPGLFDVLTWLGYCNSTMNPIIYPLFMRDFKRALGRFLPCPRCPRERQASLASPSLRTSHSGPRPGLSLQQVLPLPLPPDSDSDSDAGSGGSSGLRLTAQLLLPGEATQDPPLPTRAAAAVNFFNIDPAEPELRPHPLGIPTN
Chain of serotonin transporter (P31645 whole entry): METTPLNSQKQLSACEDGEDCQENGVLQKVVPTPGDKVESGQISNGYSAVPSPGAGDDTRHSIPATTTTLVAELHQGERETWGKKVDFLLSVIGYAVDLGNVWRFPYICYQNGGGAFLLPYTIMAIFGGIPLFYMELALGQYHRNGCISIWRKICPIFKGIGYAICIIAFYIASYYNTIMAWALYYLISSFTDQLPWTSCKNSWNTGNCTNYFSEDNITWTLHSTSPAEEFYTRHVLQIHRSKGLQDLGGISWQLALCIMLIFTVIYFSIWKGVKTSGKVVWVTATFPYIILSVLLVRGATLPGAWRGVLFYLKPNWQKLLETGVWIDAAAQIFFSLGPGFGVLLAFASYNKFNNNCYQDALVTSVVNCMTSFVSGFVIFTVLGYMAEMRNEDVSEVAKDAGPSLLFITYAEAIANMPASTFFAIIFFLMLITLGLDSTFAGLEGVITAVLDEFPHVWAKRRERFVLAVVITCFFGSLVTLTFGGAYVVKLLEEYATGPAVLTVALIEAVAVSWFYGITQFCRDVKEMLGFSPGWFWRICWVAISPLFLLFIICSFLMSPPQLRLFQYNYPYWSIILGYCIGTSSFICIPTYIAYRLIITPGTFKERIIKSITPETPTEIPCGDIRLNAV
Chain of 5-HT2A receptor (P28223 whole entry): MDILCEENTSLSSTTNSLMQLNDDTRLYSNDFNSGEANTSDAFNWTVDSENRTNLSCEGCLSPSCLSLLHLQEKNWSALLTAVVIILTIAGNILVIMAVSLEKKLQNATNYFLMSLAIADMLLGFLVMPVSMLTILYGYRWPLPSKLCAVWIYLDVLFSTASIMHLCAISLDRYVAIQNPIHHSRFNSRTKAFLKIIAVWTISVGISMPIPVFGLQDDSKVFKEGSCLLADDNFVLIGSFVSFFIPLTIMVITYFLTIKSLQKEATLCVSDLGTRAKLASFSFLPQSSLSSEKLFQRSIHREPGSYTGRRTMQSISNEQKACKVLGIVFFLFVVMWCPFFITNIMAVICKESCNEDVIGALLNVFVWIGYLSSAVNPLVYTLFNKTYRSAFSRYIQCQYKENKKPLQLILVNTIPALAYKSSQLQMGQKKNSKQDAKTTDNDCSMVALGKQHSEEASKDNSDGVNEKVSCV
Chain of 5-HT7 receptor (P34969 whole entry): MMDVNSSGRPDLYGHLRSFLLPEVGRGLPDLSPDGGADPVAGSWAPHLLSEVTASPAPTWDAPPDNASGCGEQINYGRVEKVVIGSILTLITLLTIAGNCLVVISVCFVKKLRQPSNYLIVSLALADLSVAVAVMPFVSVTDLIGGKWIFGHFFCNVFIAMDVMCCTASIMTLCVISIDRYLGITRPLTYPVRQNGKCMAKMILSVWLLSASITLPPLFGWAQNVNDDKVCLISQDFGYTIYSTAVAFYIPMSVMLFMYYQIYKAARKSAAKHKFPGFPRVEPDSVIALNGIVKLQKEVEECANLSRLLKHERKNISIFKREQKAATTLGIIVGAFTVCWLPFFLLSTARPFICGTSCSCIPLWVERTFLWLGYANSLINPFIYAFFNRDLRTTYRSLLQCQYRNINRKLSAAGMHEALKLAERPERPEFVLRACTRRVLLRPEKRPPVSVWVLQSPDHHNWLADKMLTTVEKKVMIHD
Chain of norepinephrine transporter (P23975 whole entry): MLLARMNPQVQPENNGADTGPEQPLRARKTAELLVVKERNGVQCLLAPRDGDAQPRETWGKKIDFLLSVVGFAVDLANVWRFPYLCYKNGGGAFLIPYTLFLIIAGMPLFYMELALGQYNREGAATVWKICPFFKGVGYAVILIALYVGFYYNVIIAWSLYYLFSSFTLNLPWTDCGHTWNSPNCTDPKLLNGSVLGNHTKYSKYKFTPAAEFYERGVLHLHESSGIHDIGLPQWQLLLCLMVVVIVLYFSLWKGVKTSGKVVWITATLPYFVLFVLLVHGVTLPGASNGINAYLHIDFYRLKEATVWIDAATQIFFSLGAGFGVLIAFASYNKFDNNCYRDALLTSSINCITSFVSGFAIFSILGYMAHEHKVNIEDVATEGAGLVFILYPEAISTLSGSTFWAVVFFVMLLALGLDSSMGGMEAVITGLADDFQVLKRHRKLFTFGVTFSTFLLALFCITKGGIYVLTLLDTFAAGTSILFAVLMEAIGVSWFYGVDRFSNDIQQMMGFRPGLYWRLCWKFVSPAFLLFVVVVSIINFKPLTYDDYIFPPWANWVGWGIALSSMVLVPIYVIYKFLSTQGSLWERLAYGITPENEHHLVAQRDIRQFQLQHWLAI
Chain of 5-HT2B receptor (P41595 whole entry): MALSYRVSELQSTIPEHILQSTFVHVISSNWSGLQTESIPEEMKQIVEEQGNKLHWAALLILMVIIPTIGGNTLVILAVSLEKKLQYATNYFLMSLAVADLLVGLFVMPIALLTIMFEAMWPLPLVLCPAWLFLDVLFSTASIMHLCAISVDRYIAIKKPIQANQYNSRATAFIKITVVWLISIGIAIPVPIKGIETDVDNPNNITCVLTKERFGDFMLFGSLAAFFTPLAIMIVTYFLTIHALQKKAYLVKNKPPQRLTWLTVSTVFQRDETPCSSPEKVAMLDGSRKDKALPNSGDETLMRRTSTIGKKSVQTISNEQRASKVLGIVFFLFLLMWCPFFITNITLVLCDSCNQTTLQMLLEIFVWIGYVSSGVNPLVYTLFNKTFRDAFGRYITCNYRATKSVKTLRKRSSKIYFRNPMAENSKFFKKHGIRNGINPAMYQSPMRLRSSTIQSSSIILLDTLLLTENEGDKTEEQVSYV
Chain of dopamine transporter (DAT) (Q01959 whole entry): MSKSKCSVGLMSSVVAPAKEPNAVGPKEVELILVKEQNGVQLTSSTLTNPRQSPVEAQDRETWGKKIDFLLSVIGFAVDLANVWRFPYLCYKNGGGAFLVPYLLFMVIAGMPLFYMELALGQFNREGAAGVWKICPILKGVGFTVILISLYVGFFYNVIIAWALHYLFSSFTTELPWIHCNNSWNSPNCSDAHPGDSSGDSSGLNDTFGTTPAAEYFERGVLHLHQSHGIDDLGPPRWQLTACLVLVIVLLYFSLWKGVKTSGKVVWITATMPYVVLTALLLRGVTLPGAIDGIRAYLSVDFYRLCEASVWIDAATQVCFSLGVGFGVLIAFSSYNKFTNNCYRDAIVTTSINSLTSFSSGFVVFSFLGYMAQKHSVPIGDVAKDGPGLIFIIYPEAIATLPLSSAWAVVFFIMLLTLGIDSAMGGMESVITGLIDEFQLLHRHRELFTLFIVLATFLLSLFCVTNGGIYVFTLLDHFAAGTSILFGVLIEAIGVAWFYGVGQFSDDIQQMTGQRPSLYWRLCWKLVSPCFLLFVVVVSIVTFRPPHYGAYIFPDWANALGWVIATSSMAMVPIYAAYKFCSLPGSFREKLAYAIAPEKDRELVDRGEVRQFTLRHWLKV

CN(C)CCC=C1c2ccccc2C=Cc2ccccc21 [cyclobenzaprine]
Ki [1]: 57 nM | Ki [2]: 108 nM | Ki [3]: 36 nM | Kb [4]: 28.8 ± 2.49 nM | Ki [5]: 145 nM | Ki [6]: 5490 nM | Ki [7]: 151 nM | Ki [8]: 154 nM
